Screening results as filed in PubChem.
ADAM10 inh: human ADAM10 inhibitors, primary screen, biochemical, QFRET, HTS; Disintegrin and metalloproteinase domain-containing protein 10 (Homo sapiens), O14672; recombinant ADAM10, EDANS/DABCYL FRET peptide cleavage, 3 h; inhibition, % at 7 µM; actives 0.62% (n = 370,000);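 active = inhibition above a per-campaign cutoff equal to the mean of compounds falling between control-based bounds plus 3 SD, cut at about 20% in these data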
CendR NRP1 mod: modulators of CendR peptide binding to NRP-1, primary screen, biochemical, fluorescence polarization, uHTS. Neuropilin-1 (Homo sapiens), O14786. FAM-RPARPAR peptide binding to NRP-1. inhibition, % at 25 µM. actives 0.85% (n = 360,000);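 active = inhibition or corrected inhibition above about 18%, plus a signal ratio from 0.5 to 1.5, limit read from the data, passing the limit was not always enough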
CaV13 ICDI inh: Disruptors of the CACNA1D IQ motif to Ca2+-dependent inactivation inhibitor domain association, primary screening, Förster resonance energy transfer in intact living …. HEK cells, CFP/YFP FRET ICDI-IQ, plate reader, 10 min; percent FRET-ratio fall versus neutral wells. inhibition, % at 12.3 µM. actives 0.098% (n = 340,000). AID 743397;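 active = mean replicate inhibition of at least 30% and at least 1% of replicates passing that level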
ADAM17 inh: ADAM17 inhibitors, primary screen, biochemical, QFRET; AID 720648, 2013; inhibition, % at 6.95 µM; recombinant ADAM17, EDANS/DABCYL FRET peptide cleavage; actives 0.83% (n = 370,000);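 active = inhibition above the mean of compounds lying between control limits plus 3 SD, set per campaign, cut at about 8.5% in these data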
Target sequence (P78536 215-824 limits assumed): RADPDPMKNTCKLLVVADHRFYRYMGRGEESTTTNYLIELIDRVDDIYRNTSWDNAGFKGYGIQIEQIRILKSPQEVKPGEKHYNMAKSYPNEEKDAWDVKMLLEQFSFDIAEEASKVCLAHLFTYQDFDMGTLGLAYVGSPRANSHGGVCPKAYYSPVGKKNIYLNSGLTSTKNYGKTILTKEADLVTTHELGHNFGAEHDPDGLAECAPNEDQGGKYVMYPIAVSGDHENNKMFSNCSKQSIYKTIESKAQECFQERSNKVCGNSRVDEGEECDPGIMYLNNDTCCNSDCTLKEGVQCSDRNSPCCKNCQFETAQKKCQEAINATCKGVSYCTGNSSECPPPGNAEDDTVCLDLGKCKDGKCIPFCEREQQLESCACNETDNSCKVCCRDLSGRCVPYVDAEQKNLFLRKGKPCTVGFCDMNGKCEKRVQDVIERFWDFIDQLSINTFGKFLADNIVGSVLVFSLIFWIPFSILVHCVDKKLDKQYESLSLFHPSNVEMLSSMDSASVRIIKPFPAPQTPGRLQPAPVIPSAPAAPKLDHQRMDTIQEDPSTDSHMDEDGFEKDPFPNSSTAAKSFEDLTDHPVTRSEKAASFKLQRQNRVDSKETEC
FAS-TE inh: FAS thioesterase domain inhibitors, primary screen, biochemical, fluorescence intensity, uHTS. Fatty acid synthase (Homo sapiens), P49327. recombinant FAS-TE, OMFH fluorogenic substrate, fluorescence endpoint. inhibition, % at 15 µM. actives 0.67% (n = 360,000);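 active = compounds whose normalised, plate-corrected inhibition of enzyme fluorescence in the single-dose primary screen is 50% or more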
Arrestin-AP2 inh: inhibitors of beta-arrestin/AP2 binding, primary screen, biochemical, GPCR trafficking, flow cytometry; FITC-arrestin peptide / GST-AP2 beads; AP2 beta2 appendage carries R879A mutation; actives 0.31% (n = 340,000); beta-arrestin 1 C-terminal peptide binding to AP2 beta2-adaptin appendage (human); inhibition, % at 10 µM;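 active = inhibition above a set limit, near 3 SD of compounds lacking own fluorescence, cut at about 54% in these data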
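System: GST-AP2 R879A glutathione beads; medium: PBS, Tween 20 0.05%, BSA 0.1%; reagent: fluorescein-tagged arrestin peptide at 50 nM final; schedule: pre-incubation 12 min, peptide binding 1 h, room temperature; detection: flow cytometry, FL1 (488/535 nm); read-out: inhibition as reduced fluorescein signal on beads, percent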
ADAM10 confirm: human ADAM10 inhibitors, confirmation, biochemical, QFRET, triplicate; inhibition, % at 6.95 µM; shares compounds with ADAM10 inh; actives 1% (n = 2,100); ADAM10 QFRET peptide cleavage, EDANS fluorescence; AID 743208, 2013;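 active = inhibition above about 20% chosen separately for each screening run, limit read from the data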
ADAM17 counter: ADAM17 inhibitors, counter-screen for ADAM10 exosite inhibitor project, biochemical, QFRET, high throughput. shares compounds with ADAM10 inh. ADAM17 QFRET peptide cleavage, EDANS fluorescence. inhibition, % at 6.95 µM. actives 0.5% (n = 2,100);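 active = mean triplicate inhibition above the solvent-only control wells' mean plus 3 SD, cut at about 12% in these data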
ADAM10 counter: ADAM10 inhibitors, counter-screen for ADAM17 exosite inhibitor project, biochemical, FRET, human ADAM10; shares compounds with ADAM17 inh; recombinant ADAM10, EDANS/DABCYL FRET peptide cleavage, 3 h; inhibition, % at 6.95 µM; actives 47% (n = 2,900); AID 743256, 2014;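 active = mean inhibition over the triplicate runs exceeds the activity threshold set in the earlier primary screen, cut at about 20% in these data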
ADAM17 confirm: ADAM17 inhibitors, hit retest, confirmation, biochemical, QFRET peptide cleavage; inhibition, % at 6.95 µM; shares compounds with ADAM17 inh; recombinant ADAM17, EDANS/DABCYL QFRET peptide cleavage; actives 65% (n = 2,900);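 active = mean inhibition across replicates above the hit cutoff set in the primary screen, cut at about 8.5% in these data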
Of the large screens only hits and unclear results are named; the others gave an inactive call (follow-up assays come after a bar, where shown). A selection: hits, their analogues and other compounds. The true share with any hit is near 2.9%.

C=C(C)COc1ccc(-c2n[nH]c(C)c2-c2ccc(OC)cc2)c(O)c1	ADAM10 inh 31.0, ADAM17 inh 13.5 | ADAM10 confirm inactive | ADAM17 counter inactive | ADAM10 counter 34.1 | ADAM17 confirm 17.0
O=C(CSc1ccc2ccccc2c1Br)Nc1cccc(S(=O)(=O)NC2=NCCCCC2)c1	ADAM10 inh 35.5, ADAM17 inh 13.7 | ADAM10 confirm inactive | ADAM17 counter inactive | ADAM10 counter 28.3 | ADAM17 confirm 19.7
CC1(C(=O)NS(=O)(=O)c2ccc(C#N)cc2)CCN1C(=O)CCc1ccc(Cl)cc1Cl (centres undefined)	none (no result: Arrestin-AP2 inh)
Nc1ccc(Nc2ccncc2)cc1	none (no result: Arrestin-AP2 inh)
COc1ccc(NC(=O)c2cc(-c3cc(F)ccc3OC(C)C)n[nH]2)c(OC)c1	ADAM10 inh 21, ADAM17 inh 15 (no result: Arrestin-AP2 inh) | ADAM10 confirm inactive | ADAM17 counter inactive | ADAM10 counter inactive | ADAM17 confirm inactive
CCn1cc(C(=O)N[C@H](C(=O)O)C(C)C)c(=O)c2cc3c(cc21)OCO3	none
Cc1sc2ncnc(N3CCC(C(=O)N(C)CC(=O)Nc4ccc(Cl)c(C(F)(F)F)c4)CC3)c2c1C	ADAM10 inh 22.7, ADAM17 inh 11.6 | ADAM10 confirm inactive | ADAM17 counter inactive | ADAM10 counter 47.8 | ADAM17 confirm 25.0
O=C(N[C@H](C(=O)N1CCC[C@H]1C(=O)NCCc1ccccc1Cl)c1ccccc1)c1ccc(Cl)cc1Cl	none (no result: CendR NRP1 mod, FAS-TE inh, Arrestin-AP2 inh)
Cc1cc(NC(=O)CSCC(=O)N(c2cccc(Cl)c2)C(C(=O)NC2CCCCC2)c2ccc(O)c(O)c2)no1 (centres undefined)	ADAM17 inh 9.5 | ADAM10 counter inactive | ADAM17 confirm inactive
Oc1ccccc1C1SC(c2ccccc2O)SC(c2ccccc2O)S1 (centres undefined)	ADAM10 inh 34.8, ADAM17 inh 10.8 | ADAM10 confirm inactive | ADAM17 counter inactive | ADAM10 counter 42.2 | ADAM17 confirm 23.1
CCOC(=O)N1CCN(S(=O)(=O)c2ccc(C(=O)NNc3nc4c(C)cc(C)cc4s3)cc2)CC1	ADAM17 inh 9.7 (no result: Arrestin-AP2 inh) | ADAM10 counter 29 | ADAM17 confirm 23
CCCc1c(-c2ccccc2)ncn1Cc1ccccc1OC	none (no result: Arrestin-AP2 inh)
S=C(Nc1ccc(Nc2ccccc2)cc1)NC1CCCCCC1	ADAM10 inh 29.8, ADAM17 inh 10.2 | ADAM10 confirm inactive | ADAM17 counter inactive | ADAM10 counter 27.6 | ADAM17 confirm 16.7
CN1C(=O)CC(P(=O)(c2ccccc2)c2ccccc2)N(C)C1=O (centres undefined)	none
Cc1ccc([C@@H]2CC=C(C(=O)O)[C@H](c3ccc(C(C)(C)C)cc3)N2S(=O)(=O)c2ccc(C)cc2)cc1	none
CN1CCN(c2oc(COc3ccc(-c4ccccc4)cc3)nc2C#N)CC1	ADAM10 inh 26.6, ADAM17 inh 18.1 | ADAM10 confirm inactive | ADAM17 counter inactive | ADAM10 counter 23.4 | ADAM17 confirm 14.3
COc1ccc(C(=O)NCC2CCN(C(=O)C(=O)c3cccs3)CC2)cc1	none (no result: CendR NRP1 mod, FAS-TE inh, Arrestin-AP2 inh)
CCOC(=O)C1=C(C(=O)OCC)C2N(Cc3ccc(C#N)cc3)c3ccccc3[C@@]23C[C@@H](C(=O)OC)N(S(=O)(=O)c2ccccc2C)C3=N1 (some centres undefined)	none (no result: CendR NRP1 mod, FAS-TE inh, Arrestin-AP2 inh)
O=C(COC(=O)c1c(F)cccc1F)NC(=O)NCc1ccccc1	none (no result: Arrestin-AP2 inh)
CC1(Cc2ccc(C(F)(F)F)o2)C(=O)Nc2ccc(-c3cccc(C(F)(F)F)c3)cc21 (centres undefined)	ADAM10 inh 28, ADAM17 inh 17 (no result: Arrestin-AP2 inh) | ADAM10 confirm inactive | ADAM17 counter inactive | ADAM10 counter 32 | ADAM17 confirm 21
COc1cc2c(cc1NC(=O)CSc1nnnn1-c1ccccc1)oc1ccccc12	none
Cn1c(=O)cc(OCCCC(=O)NCCC2=CCCCC2)c2ccccc21	none
O=C1CC(N(CCc2ccccc2)C(=S)Nc2ccccc2)C(=O)N1c1ccc(F)cc1 (centres undefined)	none
Cc1ccc(C)c(CN2C(=O)c3ccccc3S(=O)(=O)c3ccc(C(=O)N4CCN(C)CC4)cc32)c1	none
C=CC[C@H](CC(=O)N(CCO)Cc1ccccc1)C(=O)N[C@@H](COC(=O)[C@@H](CC=C)CC(=O)OC(C)(C)C)Cc1c[nH]c2ccccc12	ADAM10 inh 37, ADAM17 inh 21 | ADAM10 confirm inactive | ADAM17 counter inactive | ADAM10 counter 29 | ADAM17 confirm 15
CCOC(=O)C1(CC2CCCCO2)CCN(C(=O)Nc2cccc(SC)c2)CC1 (centres undefined)	ADAM17 inh 9.2 | ADAM10 counter inactive | ADAM17 confirm inactive
COc1ccc(-c2n[nH]c(C)c2-c2cnn(-c3ccccc3)c2)c(O)c1	ADAM10 inh 29.8, ADAM17 inh 14.9 | ADAM10 confirm inactive | ADAM17 counter inactive | ADAM10 counter 23.0 | ADAM17 confirm 13.6
CCOC(=O)N1CCN(C(=O)CCN2C(=O)/C(=C\c3ccc(OC)c(OC)c3)SC2=S)CC1	none (no result: Arrestin-AP2 inh)
